Active and inactive are the calls of the source. The calls are words filed in the database; no cut-off is given here.
What was measured:
MRRL-CH1 [1] = assay: Inhibitory effect on outgrowth of MRRL-CH1 cell line at 0.5 uM concentration; Reversible; format: functional, cell-based; details: Manduca sexta
Method in brief: (§1)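 Embryonic Manduca sexta MRRL-CH1 cells, grown attached in DL medium in room air. Analogue in DMSO was added to well cultures 2–4 days after seeding, for 48 h. Drug was then diluted 16-fold by two medium exchanges, and cells were followed for 6 more days. Neurite outgrowth and reversibility were judged from photographs taken at 0, 24 and 48 h of exposure and at 24, 48 and 144 h after removal. Duplicates, with DMSO vehicle control.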

MRRL-CH1 [2] = assay: Inhibitory effect on outgrowth of MRRL-CH1 cell line at 1 uM concentration; Irreversible; format: functional, cell-based; details: Manduca sexta; method in brief: as §1
MRRL-CH1 [3] = assay: Inhibitory effect on outgrowth of MRRL-CH1 cell line at 5 uM concentration; Irreversible; format: functional, cell-based; details: Manduca sexta; method in brief: as §1
MRRL-CH1 [4] = assay: Inhibitory effect on outgrowth of MRRL-CH1 cell line at 1 uM concentration; No Effect; format: functional, cell-based; details: Manduca sexta; method in brief: as §1
MRRL-CH1 [5] = assay: Inhibitory effect on outgrowth of MRRL-CH1 cell line at 5 uM concentration; No Effect; format: functional, cell-based; details: Manduca sexta; method in brief: as §1
MRRL-CH1 [6] = assay: Inhibitory effect on outgrowth of MRRL-CH1 cell line at 0.5 uM concentration; No Effect; format: functional, cell-based; details: Manduca sexta; method in brief: as §1
Rattus norvegicus = species on record: Rattus norvegicus; assay: Concentration required to reduce the length of total axon plexus in rat embryonic hippocampal neurons; format: functional
SH-SY5Y = assay: Concentration required to inhibit neurite outgrowth in SH-SY5Y cell line; format: functional, cell-based

| Structure (SMILES) | Inhibitory effect (MRRL-CH1 [1]) | Inhibitory effect (MRRL-CH1 [2]) | Inhibitory effect (MRRL-CH1 [3]) | Inhibitory effect (MRRL-CH1 [4]) | Inhibitory effect (MRRL-CH1 [5]) | Inhibitory effect (MRRL-CH1 [6]) | Concentration (Rattus norvegicus) [µM] | Concentration (SH-SY5Y) [µM] |
| --- | --- | --- | --- | --- | --- | --- | --- | --- |
| CCCCCCCCCC(=O)N[C@H](CN1CCOCC1)[C@H](O)c1ccc(OC(C)(C)C)cc1 | Reversible | Irreversible | Irreversible | – | – | – | – | – |
| CCCCCCCCCC(=O)N[C@H](CN1CCOCC1)[C@H](O)c1ccc2c(c1)OCO2 | Reversible | Irreversible | Irreversible | – | – | – | – | – |
| CCCCCCCCCC(=O)N[C@H](CN1CCOCC1)[C@H](O)c1ccc(OC)cc1 | Reversible | Irreversible | Irreversible | – | – | – | – | – |
| CCCCCCCCCC(=O)N[C@H](CN1CCOCC1)[C@H](O)c1ccccc1 | – | – | – | inactive | inactive | inactive | 50 | 20 |

— ChEMBL document CHEMBL1147630, “New PDMP analogues inhibit process outgrowth in an insect cell line” (Bioorg Med Chem Lett, 2004)
